Consider 7 compounds from ChEMBL document CHEMBL4425163, “Structure elucidation of anti-methicillin resistant Staphylococcus aureus (MRSA) flavonoids from balsam poplar buds” (Bioorg Med Chem, 2016).

In brackets after ≈: the same amount, converted by molar mass.

For experiment [1], the system named is Staphylococcus aureus. Nature of the experiment: Antibacterial activity against methicillin resistant Staphylococcus aureus clinical isolate 6 incubated […] by microdilution resazurin assay. It is filed as functional. Conditions: Staphylococcus aureus, isolate 6; read-out: MIC.
Experiment [2] concerns Staphylococcus aureus. Nature of the experiment: Antibacterial activity against methicillin resistant Staphylococcus aureus clinical isolate 2 incubated […] by microdilution resazurin assay. As to conditions: Staphylococcus aureus, isolate 2; read-out: MIC. It is filed as functional.
Experiment [3] has as its system Staphylococcus aureus. Nature of the experiment: Antibacterial activity against methicillin resistant Staphylococcus aureus clinical isolate 1 incubated […] by microdilution resazurin assay. Format: functional. As to conditions: Staphylococcus aureus, isolate 1; read-out: MIC.
The subject of experiment [4] is Staphylococcus aureus. The experiment in a line: Antibacterial activity against methicillin resistant Staphylococcus aureus clinical isolate 9 incubated […] by microdilution resazurin assay. It is filed as functional. As to conditions: Staphylococcus aureus, isolate 9; read-out: MIC.
Experiment [5] is described as follows: Cytotoxicity against human WS1 cells by resazurin reduction assay. Format: cell-based. Conditions: Homo sapiens, WS1. In a few lines:
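WS1 human fibroblast line; resazurin reduction test, slightly modified from an earlier method. Etoposide served as positive control.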

In experiment [6] the test system is Staphylococcus aureus. Nature of the experiment: Antibacterial activity against methicillin resistant Staphylococcus aureus clinical isolate 3 incubated for 7 to 14 days by microdilution resazurin assay.
Experiment [7] deals with Staphylococcus aureus. Nature of the experiment: Antibacterial activity against methicillin resistant Staphylococcus aureus clinical isolate 4 incubated for 7 to 14 days by microdilution resazurin assay. (In broth dilution the organism is exposed to a series of concentrations in liquid medium.)
Experiment [8] relates to Staphylococcus aureus. The experiment in a line: Antibacterial activity against methicillin resistant Staphylococcus aureus clinical isolate 7 incubated […] by microdilution resazurin assay. It is filed as functional. Conditions: Staphylococcus aureus, isolate 7; read-out: MIC.
In experiment [9] the test system is Staphylococcus aureus. The experiment in a line: Antibacterial activity against methicillin resistant Staphylococcus aureus clinical isolate 5 incubated […] by microdilution resazurin assay. It is filed as functional. Conditions: Staphylococcus aureus, isolate 5; read-out: MIC.
Experiment [10] concerns Staphylococcus aureus. Nature of the experiment: Antibacterial activity against methicillin resistant Staphylococcus aureus clinical isolate 10 incubated […] by microdilution resazurin assay. Format: functional. Conditions: Staphylococcus aureus, isolate 10; read-out: MIC.
In experiment [11] the test system is Staphylococcus aureus. Nature of the experiment: Antibacterial activity against methicillin resistant Staphylococcus aureus clinical isolate 8 incubated […] by microdilution resazurin assay. It is filed as functional. As to conditions: Staphylococcus aureus, isolate 8; read-out: MIC.
For experiment [12], the system named is Staphylococcus aureus. The experiment in a line: Antibacterial activity against Staphylococcus aureus ATCC 25923 incubated […] by microdilution resazurin assay. It is filed as functional.
Where [13] appears, read: Staphylococcus aureus, ATCC 25923, read-out: MIC.

One may read the MIC as the smallest concentration in the dilution series that meets the test's criterion for growth inhibition. As usually defined, the IC50 is the concentration that inhibits the measured activity by half. Low readings indicate greater potency, high ones weaker potency. As to `O=C(CCc1ccccc1)c1c(O)cc2c(c1O)C[C@@H](C/C=C/c1ccc(O)cc1)[C@H](c1ccc(O)cc1)O2` (racemic), the minimum inhibitory concentration (MIC) with Staphylococcus aureus [1], in the experiment on Staphylococcus aureus [2], in the experiment on Staphylococcus aureus [3], in the experiment with Staphylococcus aureus [4], against Staphylococcus aureus [6] and in the experiment with Staphylococcus aureus [7] was greater than 50 µM in each case. In addition, the minimal inhibitory concentration (MIC) with Staphylococcus aureus [8], in the experiment with Staphylococcus aureus [9], in the experiment with Staphylococcus aureus [10], in the experiment on Staphylococcus aureus [11] and in the experiment on Staphylococcus aureus [12] (setting [13]) was greater than 50 µM in each case. The IC50 in experiment [5] is greater than 10 µM.

Regarding `COc1ccc(CCC(=O)c2c(O)cc(O)c(C(c3ccc(O)cc3)C(C/C=C/c3ccc(O)cc3)COC(=O)/C=C/c3ccccc3)c2O)cc1` (racemic), the MIC with Staphylococcus aureus [1], in the experiment with Staphylococcus aureus [2], in the experiment with Staphylococcus aureus [3], with Staphylococcus aureus [4], against Staphylococcus aureus [6] and with Staphylococcus aureus [7] was greater than 50 µM in each case. Also, the MIC with Staphylococcus aureus [8] is greater than 50 µM; in the experiment on Staphylococcus aureus [9] it was greater than 50 µM; in the experiment with Staphylococcus aureus [10], greater than 50 µM; in the experiment on Staphylococcus aureus [11] it was greater than 50 µM; in the experiment on Staphylococcus aureus [12] (setting [13]), 25 µM (≈ 17.5 µg/mL). Moreover, the 50% inhibitory concentration (IC50) in experiment [5] is greater than 10 µM.

For `COc1ccc(CCC(=O)c2c(O)c3c(c4c2O[C@@H](c2ccc(O)cc2)[C@H](C/C=C/c2ccc(O)cc2)C4)O[C@@H](c2ccc(O)cc2)[C@H](O)C3)cc1` (racemic), the MIC in the experiment on Staphylococcus aureus [1] turned out to be 50 µM (≈ 35 µg/mL); in the experiment on Staphylococcus aureus [2] it was 25 µM (≈ 17.5 µg/mL); in the experiment on Staphylococcus aureus [3], 25 µM (≈ 17.5 µg/mL); in the experiment with Staphylococcus aureus [4] it was 25 µM (≈ 17.5 µg/mL); with Staphylococcus aureus [6] it was 25 µM (≈ 17.5 µg/mL); against Staphylococcus aureus [7] it was 50 µM (≈ 35 µg/mL). Moreover, the minimal inhibitory concentration (MIC) in the experiment with Staphylococcus aureus [8] worked out at 25 µM (≈ 17.5 µg/mL); in the experiment with Staphylococcus aureus [9] it was 13 µM (≈ 9.11 µg/mL); in the experiment with Staphylococcus aureus [10], 25 µM (≈ 17.5 µg/mL); in the experiment with Staphylococcus aureus [11], 25 µM (≈ 17.5 µg/mL); in the experiment with Staphylococcus aureus [12] (setting [13]), 50 µM (≈ 35 µg/mL). This compound returned an IC50 in experiment [5] greater than 10 µM.

As to `COc1ccc(CCC(=O)c2c(O)c(C/C=C/c3ccc(O)cc3)c(O)c3c2O[C@@H](c2ccc(O)cc2)[C@H](C/C=C/c2ccc(O)cc2)C3)cc1` (racemic), the MIC turned out to be 6 µM (≈ 4.11 µg/mL) in the experiment on Staphylococcus aureus [1]; 6 µM (≈ 4.11 µg/mL) in the experiment with Staphylococcus aureus [2]; 6 µM (≈ 4.11 µg/mL) with Staphylococcus aureus [3]; 13 µM (≈ 8.9 µg/mL) in the experiment on Staphylococcus aureus [4]; 3 µM (≈ 2.05 µg/mL) against Staphylococcus aureus [6]; 13 µM (≈ 8.9 µg/mL) with Staphylococcus aureus [7]. Moreover, the MIC in the experiment on Staphylococcus aureus [8] is 6 µM (≈ 4.11 µg/mL); in the experiment with Staphylococcus aureus [9], 13 µM (≈ 8.9 µg/mL); in the experiment with Staphylococcus aureus [10], 13 µM (≈ 8.9 µg/mL); in the experiment with Staphylococcus aureus [11], 13 µM (≈ 8.9 µg/mL); with Staphylococcus aureus [12] (setting [13]), 13 µM (≈ 8.9 µg/mL). Further, the 50% inhibitory concentration (IC50) in experiment [5] was greater than 10 µM.

`O=C(CCc1ccccc1)c1c(O)c2c(c3c1O[C@@H](c1ccc(O)cc1)[C@H](C/C=C/c1ccc(O)cc1)C3)O[C@@H](c1ccc(O)cc1)[C@H](O)C2` (racemic): the MIC with Staphylococcus aureus [1], in the experiment with Staphylococcus aureus [2], with Staphylococcus aureus [3], with Staphylococcus aureus [4], in the experiment with Staphylococcus aureus [6] and in the experiment with Staphylococcus aureus [7] was 6 µM (≈ 4.02 µg/mL) each time. Moreover, the MIC in the experiment with Staphylococcus aureus [8], with Staphylococcus aureus [9], with Staphylococcus aureus [10], in the experiment with Staphylococcus aureus [11] and in the experiment on Staphylococcus aureus [12] (setting [13]) was 6 µM (≈ 4.02 µg/mL) throughout. In addition, in [5], the IC50 is greater than 10 µM.

`O=C(/C=C/c1ccccc1)OCC(C/C=C/c1ccc(O)cc1)C(c1ccc(O)cc1)c1c(O)cc(O)c(C(=O)CCc2ccccc2)c1O` (racemic): the MIC with Staphylococcus aureus [1] came out at 25 µM (≈ 16.8 µg/mL); in the experiment on Staphylococcus aureus [2], 25 µM (≈ 16.8 µg/mL); in the experiment with Staphylococcus aureus [3] it was 25 µM (≈ 16.8 µg/mL); in the experiment with Staphylococcus aureus [4], 25 µM (≈ 16.8 µg/mL); with Staphylococcus aureus [6], 13 µM (≈ 8.72 µg/mL); against Staphylococcus aureus [7] it was 25 µM (≈ 16.8 µg/mL). In addition, the MIC in the experiment on Staphylococcus aureus [8] stood at 25 µM (≈ 16.8 µg/mL); in the experiment with Staphylococcus aureus [9], 3 µM (≈ 2.01 µg/mL); in the experiment on Staphylococcus aureus [10], 25 µM (≈ 16.8 µg/mL); in the experiment with Staphylococcus aureus [11] it was 25 µM (≈ 16.8 µg/mL); with Staphylococcus aureus [12] (setting [13]), 50 µM (≈ 33.5 µg/mL). In [5], this compound yielded an IC50 greater than 10 µM.

Consider `O=C(CCc1ccccc1)c1c(O)cc2c(c1O)CC(O)C(c1ccc(O)cc1)O2` (stereo in doubt; (-)-17), for which the MIC is 50 µM (≈ 20.3 µg/mL) in the experiment on Staphylococcus aureus [1]; 50 µM (≈ 20.3 µg/mL) with Staphylococcus aureus [2]; 50 µM (≈ 20.3 µg/mL) in the experiment with Staphylococcus aureus [3]; greater than 50 µM with Staphylococcus aureus [4]; 50 µM (≈ 20.3 µg/mL) against Staphylococcus aureus [6]; 50 µM (≈ 20.3 µg/mL) with Staphylococcus aureus [7]. Moreover, the MIC is 25 µM (≈ 10.2 µg/mL) with Staphylococcus aureus [8]; 50 µM (≈ 20.3 µg/mL) in the experiment with Staphylococcus aureus [9]; 50 µM (≈ 20.3 µg/mL) in the experiment with Staphylococcus aureus [10]; greater than 50 µM in the experiment on Staphylococcus aureus [11]; 25 µM (≈ 10.2 µg/mL) in the experiment with Staphylococcus aureus [12]. In experiment [5], this compound yielded an IC50 greater than 10 µM.
